{
  "source": "PubChem BioAssay AID624068",
  "about": "(Broad Institute, 2012)",
  "tested_on": "S. cerevisiae W303 JC-1 mitochondrial potential, flow cytometry",
  "assay": "mitochondrial membrane depolarization in S. cerevisiae W303, mechanism study for C. glabrata antifungal project, flow cytometry, single point, dry powder (AID 624068)",
  "conditions": "at 1 µM; hits give high values",
  "summary_of_the_method": "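Assay system – Saccharomyces cerevisiae W303-1a yeast cells · Measured by – JC-1 flow cytometry, 488 nm excitation · Buffer or medium – SD-CSM growth medium containing 2% glucose · Timing – 90 min 30 °C pre-growth, 4 h compound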",
  "note": "Records with an inconclusive call do not appear.",
  "data": [
    {"smiles": "CCOC(=O)N1C(=O)C2(CCCCC2)N(c2ccc(C)cc2)C1=S", "values": [
      {"measurement": "mitochondrial depolarization score", "result": 27.8}
    ]}
  ]
}
